From ChEMBL document CHEMBL3272173, “Synthesis and biological activity of peptide antagonists of luliberin (luteinizing hormone-releasing hormone)” (J Med Chem, 1979)
“And” between values parts separate entries of the source, which are not always exact repeats. Equal entries are not always repeated. Numbered stars: 1 amine (or outer) side, 2 acyl side, 3 side chain; on linkers, the order of the positions; unused ones are H or OH. Peptide text beside a SMILES is read from it. * marks the point of attachment. NHcHex = C1CCC(N*)CC1; CO = O=C([*:1])[*:2]

Experiments:
Rattus norvegicus [1] = assay: Antiovulatory activity in CD rat assessed as blockade of ovulation at 1 mg, sc administered as six doses at 1200, 1230, 1300, 1350, 1400 and 1450 hrs during proestrus stage measured during estrus stage by dissecting microscopic analysis; assay type: functional
How it was run: (§1)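 Cycling Charles River CD rats were given six subcutaneous injections of analogue in 0.1 mL propylene glycol on the afternoon of proestrus, and controls received vehicle alone. Rats were killed the next morning (estrus). Ovulating animals were scored and ova in the oviducts were counted under a dissecting microscope.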

Rattus norvegicus [2] = assay: Antiovulatory activity in sc dosed CD rat assessed as blockade of ovulation administered as six doses at 1200, 1230, 1300, 1350, 1400 and 1450 hrs during proestrus stage measured during estrus stage by dissecting microscopic analysis; assay type: functional; how it was run: as §1
[3] = target: T1, Gonadotropin-releasing hormone receptor (Rattus norvegicus) (UniProt P30969); assay: In vitro antagonist activity at GNRHR in CD rat anterior pituitary gland assessed as inhibition of LH-RH-stimulated LH release at compound to LH-RH molar ratio of 1000 after 4 hrs by radioimmunoassay; conditions: concentration not given here
T1 sequence (whole entry): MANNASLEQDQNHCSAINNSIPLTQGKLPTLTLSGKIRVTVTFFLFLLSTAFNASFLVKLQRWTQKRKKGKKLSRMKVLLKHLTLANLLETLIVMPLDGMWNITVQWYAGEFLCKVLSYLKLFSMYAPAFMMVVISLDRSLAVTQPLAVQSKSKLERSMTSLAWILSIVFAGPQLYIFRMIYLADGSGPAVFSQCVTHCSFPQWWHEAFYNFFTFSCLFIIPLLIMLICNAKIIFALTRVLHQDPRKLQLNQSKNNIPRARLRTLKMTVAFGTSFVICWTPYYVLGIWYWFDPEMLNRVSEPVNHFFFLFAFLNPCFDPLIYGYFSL
How it was run: (§2)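 Anterior pituitaries from diestrus CD rats (200-250 g) were dissociated enzymatically (collagenase, hyaluronidase, then Viokase). Cells were cultured 4 days at 1.67 × 10^5 cells/mL in DME with 10% horse serum and 2.5% fetal calf serum, then washed serum-free. Duplicate cultures received LH-RH (2-5 × 10^-10 M) with a single analogue concentration in serum-free DME for 4 h at 37 °C. LH in the medium was measured by RIA and reported as % inhibition of LH-RH-stimulated release.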

[4] = target: T1, Gonadotropin-releasing hormone receptor (Rattus norvegicus); assay: In vitro antagonist activity at GNRHR in CD rat anterior pituitary gland assessed as inhibition of LH-RH-stimulated LH release at compound to LH-RH molar ratio of 200 after 4 hrs by radioimmunoassay; conditions: concentration not given here; how it was run: as §2
[5] = target: T1, Gonadotropin-releasing hormone receptor (Rattus norvegicus); assay: In vitro antagonist activity at GNRHR in CD rat anterior pituitary gland assessed as ratio of molar concentration of compound to LH-RH for inhibition of LH-RH-stimulated LH release after 4 hrs by radioimmunoassay
How it was run: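 Monolayers were cultured 4 days from dissociated anterior pituitary cells of diestrus CD rats. They were exposed in duplicate to LH-RH (2-5 × 10^-10 M) plus multiple analogue concentrations in serum-free DME for 4 h at 37 °C. LH in the medium was measured by radioimmunoassay. The ED50 molar ratio is the analogue:LH-RH molar ratio giving 50% inhibition of LH-RH-stimulated LH release.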

| Compound | inhibition (INH) (Rattus norvegicus [1]) | ED50 (Rattus norvegicus [2]) | inhibition [3] | inhibition [4] | ED50 [5] |
| --- | --- | --- | --- | --- | --- |
| CC(=O)O.CC(C)C[C@H](NC(=O)[C@@H](Cc1ccccc1)NC(=O)[C@H](Cc1ccc(O)cc1)NC(=O)[C@H](CO)NC(=O)[C@H](Cc1c[nH]c2ccccc12)NC(=O)[C@H](CCC(N)=O)NC(=O)OCc1ccccc1)C(=O)N[C@@H](CCCNC(=N)N)C(=O)N1CCC[C@H]1C(=O)NCC(N)=O | 20% | >3 mg | – | – | – |
| CC[C@H](C)[C@H](NC(=O)OCc1ccccc1)C(=O)N[C@@H](Cc1c[nH]c2ccccc12)C(=O)N[C@@H](CO)C(=O)N[C@@H](Cc1ccc(O)cc1)C(=O)NCC(=O)N[C@@H](CC(C)C)C(=O)N[C@@H](CCCNC(=N)N)C(=O)N1CCC[C@H]1C(=O)NCC(N)=O.Cl (HELM PEPTIDE1{[O=C(OCc1ccccc1)[*:2]].I.W.S.Y.G.L.R.P.G.[am]}$$$$V2.0) | 20% | >1 mg | 70% | – | – |
| CC(C)C[C@H](NC(=O)CNC(=O)[C@H](Cc1ccc(O)cc1)NC(=O)[C@H](CO)NC(=O)[C@H](Cc1c[nH]c2ccccc12)NC(=O)[C@H](CCC(N)=O)NC(=O)OC(C)(C)C)C(=O)N[C@@H](CCCNC(=N)N)C(=O)N1CCC[C@H]1C(=O)NCC(N)=O (HELM PEPTIDE1{[CC(C)(C)OC(=O)[*:2]].Q.W.S.Y.G.L.R.P.G.[am]}$$$$V2.0) | – | – | 15% | – | – |
| CC(C)C[C@H](NC(=O)CNC(=O)[C@H](Cc1ccc(O)cc1)NC(=O)[C@H](CO)NC(=O)[C@H](Cc1c[nH]c2ccccc12)NC(=O)[C@@H](NC(=O)OCc1ccccc1)C(C)C)C(=O)N[C@@H](CCCNC(=N)N)C(=O)N1CCC[C@H]1C(=O)NCC(N)=O (HELM PEPTIDE1{[O=C(OCc1ccccc1)[*:2]].V.W.S.Y.G.L.R.P.G.[am]}$$$$V2.0) | – | – | 48% | – | – |
| CC(C)C[C@H](NC(=O)CNC(=O)[C@H](Cc1ccc(O)cc1)NC(=O)[C@H](CO)NC(=O)[C@H](Cc1c[nH]c2ccccc12)NC(=O)[C@H](Cc1ccc(O)cc1)NC(=O)OCc1ccccc1)C(=O)N[C@@H](CCCNC(=N)N)C(=O)N1CCC[C@H]1C(=O)NCC(N)=O (HELM PEPTIDE1{[O=C(OCc1ccccc1)[*:2]].Y.W.S.Y.G.L.R.P.G.[am]}$$$$V2.0) | – | – | 16% | – | – |
| CC(C)C[C@H](NC(=O)CNC(=O)[C@H](Cc1ccc(O)cc1)NC(=O)[C@H](CO)NC(=O)[C@H](Cc1c[nH]c2ccccc12)NC(=O)[C@H](CCC(N)=O)NC=O)C(=O)N[C@@H](CCCNC(=N)N)C(=O)N1CCC[C@H]1C(=O)NCC(N)=O (HELM PEPTIDE1{[O=C[*:2]].Q.W.S.Y.G.L.R.P.G.[am]}$$$$V2.0) | – | – | 0% | – | – |
| CC(=O)O.CCNC(=O)[C@@H]1CCCN1C(=O)[C@H](CCCNC(=N)N)NC(=O)[C@H](CC(C)C)NC(=O)[C@@H](Cc1ccc(OC)cc1)NC(=O)[C@H](Cc1ccc(O)cc1)NC(=O)[C@H](CO)NC(=O)[C@H](Cc1c[nH]c2ccccc12)NC(=O)[C@H](COCc1ccccc1)NS(C)(=O)=O | 0% | >1 mg | – | 75% | – |
| CCNC(=O)[C@@H]1CCCN1C(=O)[C@H](CCCNC(=N)N)NC(=O)[C@H](CC(C)C)NC(=O)[C@@H](C)NC(=O)[C@H](Cc1ccc(O)cc1)NC(=O)[C@H](CO)NC(=O)[C@H](Cc1c[nH]c2ccccc12)NC(=O)[C@H](CCC(N)=O)NC(=O)OCc1ccccc1.Cl | 20% | >3 mg | 100% | – | – |
| CCNC(=O)[C@@H]1CCCN1C(=O)[C@H](CCCNC(=N)N)NC(=O)[C@H](CC(C)C)NC(=O)CNC(=O)[C@H](Cc1ccc(O)cc1)NC(=O)[C@H](CO)NC(=O)[C@H](Cc1c[nH]c2ccccc12)NC(=O)[C@H](CC(C)C)NC(=O)OCc1ccccc1.Cl | 20% | >1 mg | 81% | – | – |
| CC(C)C[C@H](NC(=O)[C@@H](Cc1c[nH]c2ccccc12)NC(=O)[C@H](Cc1ccc(O)cc1)NC(=O)[C@H](CO)NC(=O)[C@H](Cc1c[nH]c2ccccc12)NC(=O)[C@H](CCC(N)=O)NC(=O)OCc1ccccc1)C(=O)N[C@@H](CCCNC(=N)N)C(=O)N1CCC[C@H]1C(=O)NCC(N)=O.Cl | 0% | >1 mg | – | 87% | 8 molar ratio |
| CC(C)C[C@H](NC(=O)[C@@H](CO)NC(=O)[C@H](Cc1ccc(O)cc1)NC(=O)[C@H](CO)NC(=O)[C@H](Cc1c[nH]c2ccccc12)NC(=O)[C@H](COCc1ccccc1)NC(=O)OC(C)(C)C)C(=O)N[C@@H](CCCNC(=N)N)C(=O)N1CCC[C@H]1C(=O)NCC(N)=O.Cl | 0% | >1 mg | – | 68% | – |
| CC(C)C[C@H](NC(=O)[C@@H](Cc1ccccc1)NC(=O)[C@H](Cc1ccc(O)cc1)NC(=O)[C@H](CO)NC(=O)[C@H](Cc1c[nH]c2ccccc12)NC(=O)[C@H](CCC(N)=O)NC(=O)OCc1ccccc1)C(=O)N[C@@H](CCCNC(=N)N)C(=O)N1CCC[C@H]1C(=O)NCC(N)=O.Cl | – | >1 mg | – | – | – |
| CCNC(=O)CNC(=O)[C@@H]1CCCN1C(=O)[C@H](CCCNC(=N)N)NC(=O)[C@H](CC(C)C)NC(=O)CNC(=O)[C@H](Cc1ccc(O)cc1)NC(=O)[C@H](CO)NC(=O)[C@H](Cc1c[nH]c2ccccc12)NC(=O)[C@H](CCC(N)=O)NC(=O)OCc1ccccc1 (HELM PEPTIDE1{[O=C(OCc1ccccc1)[*:2]].Q.W.S.Y.G.L.R.P.G.[CCN[*:1]]}$$$$V2.0) | – | – | 40% | – | – |
| CCNC(=O)[C@@H]1CCCN1C(=O)[C@H](CCCNC(=N)N)NC(=O)[C@H](CC(C)C)NC(=O)[C@H](NC(=O)[C@H](Cc1ccc(O)cc1)NC(=O)[C@H](CO)NC(=O)[C@H](Cc1c[nH]c2ccccc12)NC(=O)[C@H](CCC(N)=O)NC(=O)OCc1ccccc1)[C@@H](O)c1ccccc1.Cl | 100% | 0.4 mg | – | – | – |
| CC(C)C[C@H](NC(=O)[C@@H](Cc1ccc(O)cc1)NC(=O)[C@H](Cc1ccc(O)cc1)NC(=O)[C@H](CO)NC(=O)[C@H](Cc1c[nH]c2ccccc12)NC(=O)[C@@H](Cc1ccccc1)NC(=O)OCc1ccccc1)C(=O)N[C@@H](CCCNC(=N)N)C(=O)N1CCC[C@H]1C(=O)NCC(N)=O.Cl | 0% | >1 mg | – | 83% | – |
| CC(C)C[C@H](NC(=O)CNC(=O)[C@H](Cc1ccc(O)cc1)NC(=O)[C@H](CO)NC(=O)[C@H](Cc1c[nH]c2ccccc12)NC(=O)NC1CCCCC1)C(=O)N[C@@H](CCCNC(=N)N)C(=O)N1CCC[C@H]1C(=O)NCC(N)=O ({NHcHex-CO}-WSYGLRPG-NH2) | – | – | 19% | – | – |
| CC(C)C[C@H](NC(=O)[C@@H](Cc1ccccc1)NC(=O)[C@H](Cc1ccc(O)cc1)NC(=O)[C@H](CO)NC(=O)[C@H](Cc1c[nH]c2ccccc12)NC(=O)[C@H](CCC(N)=O)NC(=O)OCc1ccccc1)C(=O)N[C@@H](CCCNC(=N)N)C(=O)N1CCC[C@H]1C(=O)NCC(N)=O | – | – | – | 83% and 93% | 22 molar ratio |
| CC(C)C[C@H](NC(=O)CNC(=O)[C@H](Cc1ccc(O)cc1)NC(=O)[C@H](CO)NC(=O)[C@H](Cc1c[nH]c2ccccc12)NC(=O)[C@H](CC(C)C)NC(=O)OCc1ccccc1)C(=O)N[C@@H](CCCNC(=N)N)C(=O)N1CCC[C@H]1C(=O)NCC(N)=O.Cl (HELM PEPTIDE1{[O=C(OCc1ccccc1)[*:2]].L.W.S.Y.G.L.R.P.G.[am]}$$$$V2.0) | 40% | >3 mg | 95% | – | 750 molar ratio |
| CC(C)C[C@H](NC(=O)CNC(=O)[C@H](Cc1ccc(O)cc1)NC(=O)[C@H](CO)NC(=O)[C@H](Cc1c[nH]c2ccccc12)NC(=O)Cc1ccccc1)C(=O)N[C@@H](CCCNC(=N)N)C(=O)N1CCC[C@H]1C(=O)NCC(N)=O (HELM PEPTIDE1{[O=C(Cc1ccccc1)[*:2]].W.S.Y.G.L.R.P.G.[am]}$$$$V2.0) | – | – | 51% | – | – |
| CC(C)C[C@H](NC(=O)CNC(=O)[C@H](Cc1ccc(O)cc1)NC(=O)[C@H](CO)NC(=O)[C@H](Cc1c[nH]c2ccccc12)NC(=O)[C@H](CC(N)=O)NC(=O)OCc1ccccc1)C(=O)N[C@@H](CCCNC(=N)N)C(=O)N1CCC[C@H]1C(=O)NCC(N)=O (HELM PEPTIDE1{[O=C(OCc1ccccc1)[*:2]].N.W.S.Y.G.L.R.P.G.[am]}$$$$V2.0) | – | – | 35% | – | – |
| CC(=O)O.CCNC(=O)[C@@H]1CCCN1C(=O)[C@H](CCCNC(=N)N)NC(=O)[C@H](CC(C)C)NC(=O)[C@@H](CO)NC(=O)[C@H](Cc1ccc(O)cc1)NC(=O)[C@H](CO)NC(=O)[C@H](Cc1c[nH]c2ccccc12)NC(=O)[C@H](CCC(N)=O)NC(=O)OCc1ccccc1 | 0% | >1 mg | – | 50% | – |
